High-throughput results as filed in PubChem BioAssay.
Sampled rows, rich in hits. Any-hit rate of the full collection: about 3%.
Hsp70 act: Hsp70 transcriptional activators, primary screen, cell-based, HeLa, Hsp70 promoter luciferase, luminescence, 10 µM; AID 1203, 2008; 200,000 compounds, 0.04% hits; activation, % at 10 µM; HeLa Hsp70 promoter luciferase reporter; scaled: vehicle 0, proteasome-inhibitor control 100%;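 active means activation above the mean across all tested compounds plus 3 SD, cutoff set per campaign, cut at about 5.5% in these data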
NPY2 pot ag: NPY-Y2 potentiators or agonists, primary screen, cell-based; cells expressing NPY-Y2, potentiator/agonist read-out; 220,000 compounds, 0.45% hits; Neuropeptide Y receptor type 2 (Homo sapiens), P49146; activation, % at 3.6 µM; in the data active means activation above about 27%;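 further: cells stimulated with NPY near EC25 plus isoproterenol at EC100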
NPY-Y1 antag: NPY-Y1 receptor antagonists, primary screen, cell-based. Neuropeptide Y receptor type 1 (Homo sapiens), P25929. HEK293-CNG Y1 cells, membrane potential fluorescence; NPY at EC95, then isoproterenol. inhibition, % at 3.6 µM. 200,000 compounds, 1% hits. AID 1040, 2008;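 active means inhibition above the campaign mean inhibition of all tested compounds plus 3 SD, cut at about 20% in these data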
Target sequence (P25929 whole entry, looked up): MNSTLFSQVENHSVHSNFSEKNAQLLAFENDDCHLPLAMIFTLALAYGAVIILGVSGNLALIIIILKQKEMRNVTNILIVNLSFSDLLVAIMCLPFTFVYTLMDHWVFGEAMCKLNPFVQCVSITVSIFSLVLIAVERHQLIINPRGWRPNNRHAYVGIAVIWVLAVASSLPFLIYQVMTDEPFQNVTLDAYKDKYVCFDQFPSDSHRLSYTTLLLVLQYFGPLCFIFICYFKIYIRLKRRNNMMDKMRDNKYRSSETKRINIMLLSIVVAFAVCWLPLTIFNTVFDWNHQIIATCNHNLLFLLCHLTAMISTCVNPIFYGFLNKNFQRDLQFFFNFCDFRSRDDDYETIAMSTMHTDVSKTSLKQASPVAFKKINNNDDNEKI
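Material: Y1- and CNG-channel-expressing HEK293 cells / Probe or stimulus: NPY 25 nM then isoproterenol 1 µM plus Ro 20-1724 25 µM / Doses: 3.6 µM single dose, DMSO 0.4% / Schedule: compound incubation 1 h at room temperature, readout 45 min post-stimulation / Signal: membrane potential fluorescence / Benchmarks: isoproterenol-only wells as full block versus NPY-plus-isoproterenol wells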
NPY-Y1 PAM-ag: NPY-Y1 receptor potentiators or agonists, primary screen, cell-based; NPY-Y1 expressing cells, potentiator/agonist activation; activation, % at 3.6 µM; Neuropeptide Y receptor type 1 (Homo sapiens), P25929; 220,000 compounds, 0.37% hits; in the data active means activation above about 33%, passing the limit was not always enough;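 further: cells stimulated with NPY at EC10 then isoproterenol at EC100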
Wee1 degr inh: Wee1 degradation inhibitors, primary screen, cell-based, HeLa, Wee1K328M-luciferase, luminescence; Wee1-like protein kinase (Homo sapiens), P30291; reporter increase, % at 5 µM; 220,000 compounds, 1.2% hits; HeLa Luc-Wee1K328M stability; 100% = proteasome inhibitor MG132 effect;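 active means activation above the mean of all tested compounds plus 3 SD, set per screening run, cut at about 8.8% in these data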;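 further: cells exposed to compound for 20 h before luminescence read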
NPY-Y2 antag: NPY-Y2 receptor antagonists, primary screen, cell-based | NPY-Y2 expressing cells, antagonist mode | inhibition, % at 2.7 µM | 140,000 compounds, 0.99% hits | AID 793, 2007; in the data active means inhibition above about 17%
Each line names hits and unclear results; the compound was inactive in the other large screens; ! = a repeat was not active.

O=c1c(-c2nc3ccccc3s2)cccn1Cc1ccccc1	Wee1 degr inh 9.0
Cc1ccc(C)c(S(=O)(=O)Nc2ccc(O)cc2)c1	none
Cc1ccccc1CN1CCN(CC(=O)NCc2ccccc2)C1=O	none
N#C/C(C(N)=O)=c1/ccc2c(c1)N1C3=C(CCCC3)CC3CCCCC31N=2 (stereo not given)	NPY2 pot ag 47, NPY-Y1 PAM-ag 51
CCCn1nc(C(=O)Nc2cc(C(=O)OC)ccc2C)c2ccccc2c1=O	none
COc1cc(C(=O)Nc2cc(C)cc(C)c2)c(-n2cnnn2)cc1OC	none (no result: NPY-Y2 antag)
S=C(c1ccc(-c2ccc(Cl)cc2Cl)o1)N1CCCC1	none (no result: Hsp70 act, NPY-Y1 antag, NPY-Y2 antag)
COc1ccc(-c2csc3nc(C)nc(N4CCC(C)CC4)c23)cc1OC	NPY-Y1 antag 21 (no result: NPY-Y2 antag)
CNC(=S)Nc1ccc(OC(F)(F)F)cc1	none (no result: NPY-Y2 antag)
CC(C(=O)Nc1ccc(OCc2ccccc2)cc1)N1CCCC1 (stereo not given)	none (no result: NPY-Y2 antag)
CC(C)COc1ccc(CSCCNC(=S)Nc2ccccc2)cc1	none
CN(/N=C/c1ccncc1)c1cnc2ccccc2n1	Wee1 degr inh 10.0 (no result: NPY-Y2 antag)
CCN(CC)C(=O)C(Cc1ccccc1)N1C(=O)c2ccccc2C1=O (stereo not given)	none
COc1cc(/C=C(\NC(C)=O)C(=O)Nc2cccc(O)c2)ccc1OC(C)=O	none
c1ccc(N2CCN(c3nnnn3-c3ccccc3)CC2)cc1	Wee1 degr inh 9.4
Cn1c(COc2ccc(Br)cc2)nnc1SC1CCc2ccccc2C1=O (stereo not given)	none
COc1cc2cc(CN(CCCN3CCOCC3)C(=O)Nc3ccccc3F)c(=O)[nH]c2cc1OC	Wee1 degr inh 9.2 (no result: NPY-Y2 antag)
CCOC(=O)C1(CCOc2ccccc2)CCN(Cc2ccc(-n3cccn3)cc2)CC1	none (no result: NPY-Y2 antag)
CCOC(=O)N(NC(=O)C(O)(c1ccccc1)c1ccccc1)c1ccccc1	NPY-Y1 antag 46.2, NPY-Y2 antag 20.1
CCOC(=O)CCc1c(C)c2ccc(OCC)c(C)c2oc1=O	NPY-Y1 antag 33.2, NPY-Y2 antag 29.0
O=C(Cc1sc(Nc2ccccc2)nc1-c1ccccc1)NCc1ccccn1	Wee1 degr inh 9.1 (no result: NPY-Y2 antag)
CCN(CC)S(=O)(=O)c1cccc(C(=O)Nc2cccnc2)c1	none
CCCN1C(=O)S/C(=C\c2ccc(N3CCOCC3)o2)C1=O	none (no result: NPY-Y2 antag)
O=C1COc2cccnc2N1	Wee1 degr inh 9.4!
O=C(Nc1nnc(-c2ccc(Cl)cc2)o1)Nc1ccccc1F	Wee1 degr inh 12.8 (no result: Hsp70 act, NPY-Y1 antag, NPY-Y2 antag)
COc1ccc(OC)c(C2C(C#N)=C(N)Oc3cc(N)ccc32)c1 (stereo not given)	none
C=CCN1C(=O)C(Cc2ccc(SC(F)F)cc2)SC1=Nc1ccc(C(=O)O)cc1 (stereo not given)	none (no result: NPY-Y2 antag)
COc1cc([N+](=O)[O-])ccc1N1C(=O)C2C3C=CC(C4CC34)C2C1=O (stereo not given)	none (no result: NPY-Y2 antag)
N#Cc1nc(COc2ccc(Br)cc2)oc1N1CCN(Cc2ccccc2)CC1	NPY-Y1 antag 35, NPY-Y2 antag 32
CC(C)CC(NC(=O)CCl)c1ccccc1 (stereo not given)	none
COc1ccc(-c2noc(CN(C)S(=O)(=O)c3ccccc3)n2)cc1OC	none
COc1ccc(-c2cc(C(F)(F)F)n3nc(C(=O)NCCCN4CCOCC4)cc3n2)cc1	Wee1 degr inh 10.2 (no result: NPY-Y2 antag)
CC(O)C(=O)NCCOCCOCCNC(=O)C(C)O (stereo not given)	Wee1 degr inh 9.5
CCCC12CN(C(=O)c3ccc([N+](=O)[O-])cc3)CC(C)(CN(C(=O)c3ccc([N+](=O)[O-])cc3)C1)C2=O	none (no result: Hsp70 act, NPY-Y1 antag, NPY-Y2 antag)
CCOc1ccc(NS(=O)(=O)c2ccc3[nH]cc(C(=O)NCC4CCCO4)c(=O)c3c2)cc1 (stereo not given)	none
C=CCN1C=CC(=C/C=C(/C#N)C(=O)OCC)C=C1	none
N#CCCN1CCCc2cc(N=Nc3ccc(C(F)(F)F)cc3)ccc21	NPY2 pot ag 54, NPY-Y1 PAM-ag 73 (no result: Hsp70 act, NPY-Y1 antag, NPY-Y2 antag)
COCCNC(=O)C(c1cccs1)N(Cc1ccccc1)C(=O)Cn1nnc2ccccc21 (stereo not given)	none
CCN(CC)/C(=N/S(=O)(=O)c1ccc(C)cc1)c1ccccc1	Wee1 degr inh 10.0
Nc1nc(Nc2ccccc2F)nc(N2CCOCC2)c1[N+](=O)[O-]	Wee1 degr inh 8.9 (no result: Hsp70 act, NPY-Y1 antag, NPY-Y2 antag)
CCOC(=O)C1(Cc2cccc(OC)c2)CCN(Cc2cccc3c2OCO3)CC1	NPY-Y1 antag 21 (no result: NPY-Y2 antag)
CC1CC(C)CN(C(=O)c2cc3cc(Br)cc(Br)c3o2)C1 (stereo not given)	none (no result: NPY-Y2 antag)
COc1ccc(Cc2nc(-c3cccs3)no2)cc1	Wee1 degr inh 8.9 (no result: NPY-Y2 antag)
COc1ccc(Cl)c(N2CCN(CCCNC(=O)Nc3ccc(C)cc3)CC2)c1	none
CCN(CC)c1ccc(NC(=O)CCCCCN2C(=O)c3ccccc3C2=O)cc1	Wee1 degr inh 11.4
CCN(CC)c1ccc(NC(=O)COC(=O)CSc2ccc(Br)cc2C)cc1	none
Cc1ccc(C2C(C#N)=C(N)Oc3c2sc2ccccc32)o1 (stereo not given)	none
Cc1ccc(NC2=C(Cl)C(=O)c3ccccc3C2=O)cc1	none
CCOc1ccc(-n2nc(C(=O)NCCOC)c3ccccc3c2=O)cc1	none
Cc1nnc(SCC(=O)N(C)C2CCS(=O)(=O)C2)n1Cc1ccccc1 (stereo not given)	none (no result: NPY-Y2 antag)
Clc1ccc(OCc2cn3ccccc3n2)c2ncccc12	Wee1 degr inh 9.9 (no result: NPY-Y2 antag)
CC1CCCCC1NC(=O)COC(=O)CNC(=O)c1cccc(F)c1 (stereo not given)	none (no result: NPY-Y2 antag)
COC(=O)c1ccc(C)c(NC(=O)c2nn(C)c(=O)c3ccccc23)c1	Wee1 degr inh 8.9
CCOC(=O)Cn1nnc2c(sc3nc4c(c(-c5ccc(Cl)cc5)c32)CCC4)c1=O	NPY-Y2 antag 21.7
COc1cccc(OCC(O)CN2CCOCC2)c1 (stereo not given)	NPY2 pot ag 45, NPY-Y1 PAM-ag 60
CC(=NCc1cccc(Cl)c1)c1nc(-c2ccco2)oc1O	Wee1 degr inh 9.4
O=C(CN1C(=O)NC(CCc2ccccc2)C1=O)NC1CC1 (stereo not given)	Wee1 degr inh 11 (no result: NPY-Y2 antag)
Nc1nc(Nc2cccc(F)c2)nc2ccccc12	NPY2 pot ag 43, NPY-Y1 PAM-ag 42
N#Cc1nc(COc2ccc(F)cc2)oc1N1CCN(Cc2ccccc2)CC1	NPY-Y1 antag 34, NPY-Y2 antag 32
Cc1nn(Cc2ccccc2Cl)c(C)c1C(=O)NC1=NCCS1	none
COC(=O)c1c(NC(=O)c2ccccc2)sc2c1CC(C)(C)OC2	Wee1 degr inh 9.4
